Data set [1] concerns Mus musculus. Nature of the data set: Antiallodynic activity in oxaliplatin-induced Albino Swiss CD-1 mouse model of peripheral neuropathy assessed as elevation in pain sensitivity threshold at […], ip administered 30 mins prior to oxaliplatin challenge relative to control. It counts as functional.
For data set [2], the species on record is Rattus norvegicus. The data set can be described thus: Displacement of [3H]nitrendipine from L-type calcium channel dihydropyridine binding site in rat cerebral cortex at 100 uM by liquid scintillation spectrometry. The method, boiled down: (§1)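 Radioligand binding was run as a contract service. Percent inhibition of specific labelled-ligand binding was measured at 100 μM test compound, or 200 μM for hERG.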
In general terms: Displacement assays read how much labelled ligand stays bound in the presence of the test substance.

Data set [3] has as its system Mus musculus. The data set can be described thus: Analgesic activity in Albino Swiss CD-1 mouse assessed as increase in pain response latency administered at 150 mg/kg, ip treated up to 90 mins prior to tet by hot plate assay. Type of data set: functional, organism-based. The procedure, abridged:
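Male CD-1 mice, 18–25 g, 6–12 per group, given test agents as 1% aqueous Tween 80 suspension ip. Doses were 50, 100 or 150 mg/kg, with morphine hydrochloride at 4 mg/kg as reference. Mice were placed on the hot plate 15, 30, 45, 60 and 90 min after dosing, and latency to pain reaction was recorded.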
(In general: Hot-plate and tail-flick tests time the reaction to a heat stimulus.)

The subject of data set [4] is Mus musculus. Nature of the data set: Antiallodynic activity in oxaliplatin-induced Albino Swiss CD-1 mouse model of peripheral neuropathy assessed as elevation in pain sensitivity threshold administered ip 30 mins prior to oxaliplatin challenge. It counts as functional, organism-based. The method, boiled down: (§2)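 Male CD-1 mice, 18–25 g, that had developed oxaliplatin-induced tactile allodynia were dosed ip 30 min before testing. Doses were 25, 50 or 100 mg/kg, or 50, 100 or 150 mg/kg for the reference. Vehicle was 1% aqueous Tween 80. Paw-withdrawal force was measured by von Frey filaments. Data are mean ± SEM, analysed by repeated-measures ANOVA with Dunnett's test against oxaliplatin plus vehicle mice.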

Data set [5] in a line: Neurotoxicity in ip dosed Albino Swiss CD-1 mouse assessed as induction of motor impairment measured up to 60 secs by chimney test. Type of data set: toxicity, organism-based. The note with it: in vivo. The procedure, abridged: (§3)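 Acute neurological toxicity after ip dosing (1% Tween 80 suspension) was assessed in the mouse chimney test. TD50 with 95% confidence limits was derived by probit analysis. Protective index is TD50 from the chimney test divided by ED50 from the MES, scPTZ or 6 Hz test.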

Data set [6] concerns Mus musculus. The data set can be described thus: Protection index, ratio of TD50 for neurotoxicity in ip dosed Albino Swiss CD-1 mouse to ED50 for ip dosed Albino Swiss CD-1 mouse model of 6 Hz-induced siezures. The method, boiled down:
as §3

Data set [7] has as its system Mus musculus. Nature of the data set: Antinociceptive activity in Albino Swiss CD-1 mouse assessed as inhibition of formalin-induced inflammatory pain response administered ip 30 mins before formalin injection measured after 15 to 30 mins. Type of data set: functional. Conditions: Swiss CD-1, ip. The procedure, abridged: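 Male CD-1 mice were given test agents ip 30 min before subcutaneous intraplantar formalin. Doses were 12.5, 25 or 50 mg/kg, or 100, 150 or 200 mg/kg for the reference. Vehicle was 1% Tween 80 at 10 mL/kg. Paw licking time was recorded in phase I (0–5 min) and phase II (15–30 min). Data are mean ± SEM of 8–10 mice, by Dunnett's test. ED50 was obtained by log-probit analysis with 95% confidence limits.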

Data set [8] deals with Mus musculus. The data set can be described thus: Antinociceptive activity in Albino Swiss CD-1 mouse assessed as inhibition of capsaicin-induced nociception by measuring time spent licking injected paw at 50 mg/kg, ip administered 30 mins mins prior to capsaicin challenge measured for 5 mins relative to control. Type of data set: functional. The note with it: Swiss CD-1, ip. The method, boiled down:
(§4)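 Mice (male CD-1, 18–25 g) were pretreated ip 30 min before intraplantar capsaicin. Doses were 25, 50 or 100 mg/kg, or 100, 150 or 200 mg/kg for the reference. Vehicle was 1% Tween 80 at 10 mL/kg. Duration of nociceptive response was scored over 5 min after injection. Data are mean ± SEM of 8–10 mice, by one-way ANOVA with Dunnett's test against vehicle.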

In data set [9] the test system is Mus musculus. Nature of the data set: Anticonvulsant activity in Albino Swiss CD-1 mouse assessed as inhibition of pentylenetetrazole-induced seizures by measuring time to peak effect at 100 mg/kg, ip administered up to 2 hrs prior to PTZ induction measured for 30 mins. Type of data set: functional.
Data set [10] is filed under the species Rattus norvegicus. Nature of the data set: Displacement of (-)-[3H](-)D 888 from L-type calcium channel verapamil binding site in rat cerebral cortex at 100 uM. The method, boiled down:
as §1

The species named for data set [11] is Rattus norvegicus. The data set can be described thus: Displacement of [3H]-batrachotoxinin from sodium channel site 2 in rat cerebral cortex at 100 uM after 60 mins by liquid scintillation spectroscopic method. The procedure, abridged:
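Run commercially by an outside contract lab, with the compound tested at 100 μM. The read-out was percent inhibition of binding of the radiolabelled ligand, reported as compound binding.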

In data set [12] the test system is Mus musculus. Nature of the data set: Protection index, ratio of TD50 for neurotoxicity in ip dosed Albino Swiss CD-1 mouse to ED50 for ip dosed pentylenetetrazole induced seizure Albino Swiss CD-1 mouse model. The procedure, abridged:
as §3

The subject of data set [13] is Mus musculus. Nature of the data set: Anticonvulsant activity in Albino Swiss CD-1 mouse assessed as protection against maximal electroshock-induced seizures by measuring time to peak effect at 100 mg/kg, ip pretreated up to 2 hrs followed by 50 Hz current induction for […]. Type of data set: functional.
Data set [14] deals with Mus musculus. The data set can be described thus: Toxicity in Albino Swiss CD-1 mouse assessed as motor coordination impairment at 50 to 150 mg/kg, ip by rotarod test. Type of data set: organism-based. The note with it: in vivo. For orientation: Falling from the rotarod earlier than controls is read as motor impairment.
The subject of data set [15] is Mus musculus. The data set can be described thus: Anticonvulsant activity in Albino Swiss CD-1 mouse assessed as protection against 6 Hz current-induced seizure at 100 mg/kg, ip pretreated up to 2 hrs followed by 6 Hz current induction for 3 secs relative to control. Type of data set: functional.
The nature of data set [16]: Retention time of the compound by LC-MS method.
For data set [17], the species on record is Rattus norvegicus. The data set can be described thus: Displacement of [3H]GABA from GABA transporter in rat cerebral cortex at 100 uM by liquid scintillation spectrometry. The procedure, abridged: as §1
The subject of data set [18] is Mus musculus. Nature of the data set: Antiallodynic activity in oxaliplatin-induced Albino Swiss CD-1 mouse model of peripheral neuropathy assessed as elevation in pain sensitivity threshold at 25 mg/kg, ip administered 30 mins prior to oxaliplatin challenge relative to control. Type of data set: functional. The method, boiled down:
as §2

Data set [19] deals with Mus musculus. Nature of the data set: Anticonvulsant activity in Albino Swiss CD-1 mouse assessed as inhibition of pentylenetetrazole-induced seizures at 100 mg/kg, ip administered up to 0.5 hrs prior to PTZ induction measured after 30 mins relative to control. It counts as functional. The arrangement: scale not given: the % may be the effect or the level left.
The target of data set [20] is GABA-A receptor; alpha-1/beta-2/gamma-2 (Homo sapiens) (UniProt P14867+P47870+P18507). Nature of the data set: Displacement of [3H]muscimol from human GABAalpha1beta2gamma2 receptor expressed in CHO cells at 100 uM after 30 mins by liquid scintillation counting. It counts as cell-based. The method, boiled down:
as §1

In data set [21] the test system is Mus musculus. The data set can be described thus: Protection index, ratio of TD50 for neurotoxicity in ip dosed Albino Swiss CD-1 mouse to ED50 for ip dosed maximal electroshock induced seizure Albino Swiss CD-1 mouse. The procedure, abridged: as §3
The subject of data set [22] is Mus musculus. Nature of the data set: Antinociceptive activity in Albino Swiss CD-1 mouse assessed as inhibition of capsaicin-induced nociception by measuring time spent licking injected paw administered ip 30 mins mins prior to capsaicin challenge measured for 5 mins. It counts as functional, organism-based. The procedure, abridged:
as §4

In data set [23] the test system is Mus musculus. The data set can be described thus: Anticonvulsant activity in ip dosed Albino Swiss CD-1 mouse assessed as protection against 32 mA current-induced seizure treated up to 2 hrs prior to 6-Hz current induction measured at time to peak effect. It counts as functional. The note with it: Swiss CD-1, ip.
Data set [24] has as its system Mus musculus. Nature of the data set: Anticonvulsant activity in ip dosed Albino Swiss CD-1 mouse assessed as inhibition of pentylenetetrazole-induced seizures administered up to 2 hrs prior to PTZ induction measured at time to peak effect. Type of data set: functional. Conditions: Swiss CD-1, ip.

The source of these data is ChEMBL document CHEMBL4017532, “Multifunctional Hybrid Compounds Derived from 2-(2,5-Dioxopyrrolidin-1-yl)-3-methoxypropanamides with Anticonvulsant and Antinociceptive Properties” (J Med Chem, 2017).

The source made the active and inactive calls. Bounds are passed on as bounds.

A word on the TD50: it is the 50% point of the dose-response relation for the toxic effect studied. In general, ED50 refers to the dose that gives a 50% effect, or the effect in half of the subjects. As usually defined, the inhibition in vivo is the share of the control response that was lost under treatment.

For `COCC(C(=O)N1CCN(c2ccc(C(F)(F)F)cc2)CC1)N1C(=O)CCC1=O` (centres undefined), the Activity in [1] was 122%; in [4] it was “Dose-dependent effect”; in data set [14], “Non-Toxic”; in data set [15] it was “<=75%”; in data set [18] it was 112.6%; in data set [19], 75%. Moreover, the inhibition result in data set [2], in data set [10], in [11], in data set [17] and in data set [20] was “inactive” each time. The result in data set [3] was inactive. For the same compound, the TD50 at 1 min in data set [5] fell in the range of 156 to 199 mg/kg. In addition, the “Ratio TD50/ED50” value is on record as 5.8 - 8.9 in data set [6], 1.6 in data set [12] and 1.9 - 2.5 in [21]. Also, the ED50 in data set [7] is 5.1 mg/kg; in [23] it was 22.4 to 26.9 mg/kg; in [24], 123 mg/kg. For the same compound, in data set [8], the inhibition in vivo at 50 mg/kg is 32.7%. Also, the results for the Time in data set [9] and in data set [13] were 0.5 h and 0.25 to 1 h, respectively. For the same compound, in [16], the Retention time amounted to 6.11 min. For the same compound, in data set [22], the inhibition result is “Dose-dependent effect”.
